The structures appear in SMILES notation.

The test system of the series is HCT116 (KRAS(mut)/p53(wt)) cells xenograft. As to the kind of experiment: In vivo anti-tumour activity, HCT116 xenograft. Also on record: species or system BALB/c nude mice. Conditions: i.p. 10 mg/kg, every 3 d, five times; for body weight changes: BALB/c nude mice; for tumour volume compared with the vehicle group: HCT116 xenograft. In outline: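 Six-week-old BALB/c nude mice received 1 × 10^7 HCT116 cells in 200 µL subcutaneously in the right flank. At 80–120 mm3, mice were randomised into four groups of 5. They were dosed i.p. in PBS pH 7.4 (0.2 ml) every 3 days ×5: vehicle or test compound at 1, 10 or 20 mg/kg; a second study used 10 mg/kg with reference inhibitors. Tumour volume was (min² × max)/2, with body weight recorded; mean ± SD.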

As for `O=C(CCCCCCC(=O)Nc1ccccc1)NO` [SAHA, Vorinostat], the body weight changes entry was “stable trend” and the “tumour volume compared with the vehicle group” value is on record as “smaller than that of the vehicle group”.
On the same counts, the results for `CN1CCN(Cc2ccc(Nc3ncc(Cl)c(Nc4ccccc4S(=O)(=O)N(C)C)n3)cc2)CC1` [TP0903] are “stable trend” and “smaller than that of the vehicle group”.

The record behind these values is article PMC10763849 (Journal of Enzyme Inhibition and Medicinal Chemistry, 2023).
